Calls of active or inactive are those of the source. The rule behind the calls is not given here.
Experiments:
RAW264.7 [1] = assay: Antiinflammatory activity against mouse RAW264.7 cells assessed as inhibition of LPS induced iNOS expression at 50 uM preincubated for 30 mins followed by LPS challenge and measured after 16 hrs by Western blot analysis; type: functional, cell-based
Procedure, shortened: (§1)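 RAW 264.7 cells in DMEM with 10% heat-inactivated FBS and penicillin/streptomycin at 37 °C, 5% CO2. Cells were pretreated 30 min at 50 μM, then given LPS 1 μg/mL for 16 h. iNOS and COX-2 protein were detected by Western blot (8–12% SDS-PAGE, PVDF, HRP secondary, chemiluminescence imaging), with equal total protein loaded by Bradford assay. n = 3.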

RAW264.7 [2] = assay: Antiinflammatory activity against mouse RAW264.7 cells assessed as inhibition of LPS-induced nitric oxide production by measuring nitrite levels at 50 uM preincubated for 30 mins followed by LPS challenge and measured after 16 hrs by Griess assay (reference value: 32.4 +/- 0.9 uM); type: functional
RAW264.7 [3] = assay: Antiinflammatory activity against mouse RAW264.7 cells assessed as inhibition of LPS induced COX2 expression at 50 uM preincubated for 30 mins followed by LPS challenge and measured after 16 hrs by Western blot analysis; type: functional, cell-based; procedure, shortened: as §1
RAW264.7 [4] = assay: Antiinflammatory activity against mouse RAW264.7 cells assessed as inhibition of LPS-induced nitric oxide production preincubated for 30 mins followed by LPS challenge and measured after 18 hrs by Griess assay; type: functional, cell-based
Procedure, shortened: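 Macrophages (RAW 264.7, 5 × 10^5/well, 24 h settle) were pretreated 30 min in phenol-red-free medium at 0.128–5.0 or 1.0–40 μM, then given LPS 1 μg/mL for 18 h. Culture-supernatant nitrite was read by Griess reaction, and an IC50 was estimated from the concentration–response. n = 3.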

RAW264.7 [5] = assay: Antiinflammatory activity against mouse RAW264.7 cells assessed as inhibition of LPS induced iNOS expression preincubated for 30 mins followed by LPS challenge and measured after 16 hrs by Western blot analysis; type: functional, cell-based
RAW264.7 [6] = assay: Antiinflammatory activity against mouse RAW264.7 cells assessed as inhibition of LPS induced COX2 expression preincubated for 30 mins followed by LPS challenge and measured after 16 hrs by Western blot analysis; type: functional, cell-based
RAW264.7 [7] = assay: Antiinflammatory activity against mouse RAW264.7 cells assessed as inhibition of LPS induced iNOS mRNA expression preincubated for 30 mins followed by LPS challenge and measured after 3 to 12 hrs by SYBR green dye based qRT-PCR analysis; type: functional, cell-based
Procedure, shortened: (§2)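 RAW 264.7 cells were pretreated 30 min, then given LPS 1 μg/mL for 3, 6, 9 or 12 h. Total RNA went to qRT-PCR with SYBR Green for Nos2/Ptgs2. Values were normalized to β-actin by 2^−ΔΔCT and expressed as fold change versus unstimulated cells. n = 3; means ± SD; significance versus LPS-only at p < 0.05.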

RAW264.7 [8] = assay: Antiinflammatory activity against mouse RAW264.7 cells assessed as inhibition of LPS induced COX2 mRNA expression preincubated for 30 mins followed by LPS challenge and measured after 3 to 12 hrs by SYBR green dye based qRT-PCR analysis; type: functional, cell-based; procedure, shortened: as §2
[9] = Effect on SAPK/JNK1/2 phosphorylation at T183/Y185 residues in mouse RAW264.7 cells at 40 uM measured after 30 mins by Western blot analysis; type: ADME, cell-based; details: raw264.7, 0.5 h
[10] = molecular target: T1, I-kappa-B kinase (Mus musculus) (UniProt Q60680+O88351+O88522); assay: Effect on IKK-mediated IkappaBalpha degradation in LPS-stimulated mouse RAW264.7 cells at 40 uM preincubated for 30 mins followed by LPS-stimulation and measured after 10 mins by Western blot analysis; type: cell-based
Procedure, shortened: (§3)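 RAW 264.7 cells were pretreated 30 min with compound (5 or 40 μM), then given LPS 1 μg/mL for several time points. Western blots of whole-cell lysates probed IκBα, total and Ser473-phospho Akt, and total and Tyr701-phospho STAT1, with GAPDH as loading reference. Detection used HRP chemiluminescence.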

[11] = molecular target: T1, I-kappa-B kinase (Mus musculus); assay: Effect on IKK-mediated IkappaBalpha degradation in LPS-stimulated mouse RAW264.7 cells assessed as IkappaBalpha recovery at 40 uM preincubated for 30 mins followed by LPS-stimulation and measured after 20 to 240 mins by Western blot analysis; type: cell-based; procedure, shortened: as §3
[12] = molecular target: RAC-alpha serine/threonine-protein kinase (Mus musculus) (UniProt P31750); assay: Inhibition of LPS-induced AKT phosphorylation at S473 residue in mouse RAW264.7 cells at 40 uM preincubated for 30 mins followed by LPS-stimulation and measured up to 240 mins by Western blot analysis; type: cell-based; procedure, shortened: as §3
Chain of RAC-alpha serine/threonine-protein kinase (Mus musculus) (P31750 whole entry): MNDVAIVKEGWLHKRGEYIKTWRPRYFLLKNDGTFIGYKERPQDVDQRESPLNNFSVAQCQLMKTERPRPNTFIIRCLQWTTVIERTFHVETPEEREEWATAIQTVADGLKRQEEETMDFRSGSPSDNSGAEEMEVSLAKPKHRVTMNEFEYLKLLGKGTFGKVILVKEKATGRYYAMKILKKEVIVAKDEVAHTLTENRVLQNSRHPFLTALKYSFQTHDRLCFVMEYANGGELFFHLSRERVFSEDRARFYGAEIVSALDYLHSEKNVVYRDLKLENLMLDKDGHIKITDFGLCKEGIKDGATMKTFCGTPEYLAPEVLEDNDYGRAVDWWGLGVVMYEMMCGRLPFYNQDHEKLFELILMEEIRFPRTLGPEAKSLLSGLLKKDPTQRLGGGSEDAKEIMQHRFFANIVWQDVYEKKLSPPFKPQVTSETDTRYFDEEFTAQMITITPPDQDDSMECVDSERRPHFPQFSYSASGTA

RAW264.7 [13] = assay: Effect on total AKT expression in LPS-stimulated mouse RAW264.7 cells at 40 uM preincubated for 30 mins followed by LPS-stimulation and measured up to 240 mins by Western blot analysis; type: ADME, cell-based; details: raw264.7, 4 h; procedure, shortened: as §3
[14] = molecular target: T2, Signal transducer and activator of transcription 1 (Mus musculus) (UniProt P42225); assay: Inhibition of LPS-induced STAT1 phosphorylation at Y701 residue in mouse RAW264.7 cells at 40 uM preincubated for 30 mins followed by LPS-stimulation and measured up to 240 mins by Western blot analysis; type: cell-based; procedure, shortened: as §3
T2 sequence (whole entry): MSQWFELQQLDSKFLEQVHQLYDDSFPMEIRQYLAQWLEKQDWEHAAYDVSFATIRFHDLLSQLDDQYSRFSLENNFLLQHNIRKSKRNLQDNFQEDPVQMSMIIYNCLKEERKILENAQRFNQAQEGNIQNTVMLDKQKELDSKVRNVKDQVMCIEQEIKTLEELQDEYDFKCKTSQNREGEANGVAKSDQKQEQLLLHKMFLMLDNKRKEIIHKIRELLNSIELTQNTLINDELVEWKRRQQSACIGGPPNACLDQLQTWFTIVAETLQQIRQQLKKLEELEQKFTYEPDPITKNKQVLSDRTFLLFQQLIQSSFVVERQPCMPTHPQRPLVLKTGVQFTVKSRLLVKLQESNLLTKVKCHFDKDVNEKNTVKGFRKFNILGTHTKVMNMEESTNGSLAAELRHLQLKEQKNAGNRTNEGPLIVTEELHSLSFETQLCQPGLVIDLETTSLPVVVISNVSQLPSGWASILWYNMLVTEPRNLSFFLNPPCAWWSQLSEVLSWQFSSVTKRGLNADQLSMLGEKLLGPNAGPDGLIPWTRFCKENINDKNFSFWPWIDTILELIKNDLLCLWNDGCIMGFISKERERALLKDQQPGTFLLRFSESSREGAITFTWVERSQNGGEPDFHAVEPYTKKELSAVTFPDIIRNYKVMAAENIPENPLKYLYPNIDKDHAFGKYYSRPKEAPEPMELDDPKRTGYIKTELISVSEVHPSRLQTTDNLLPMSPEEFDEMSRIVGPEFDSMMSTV

RAW264.7 [15] = assay: Effect on total STAT1 expression in LPS-stimulated mouse RAW264.7 cells at 40 uM preincubated for 30 mins followed by LPS-stimulation and measured up to 240 mins by Western blot analysis; type: ADME, cell-based; details: raw264.7, 4 h; procedure, shortened: as §3
[16] = Effect on SAPK/JNK1/2 phosphorylation at T183/Y185 residues in mouse RAW264.7 cells at 5 uM measured after 30 mins by Western blot analysis; type: ADME, cell-based; details: raw264.7, 0.5 h
[17] = molecular target: T1, I-kappa-B kinase (Mus musculus); assay: Effect on IKK-mediated IkappaBalpha degradation in LPS-stimulated mouse RAW264.7 cells at 5 uM preincubated for 30 mins followed by LPS-stimulation and measured after 10 mins by Western blot analysis; type: cell-based; procedure, shortened: as §3
[18] = molecular target: T1, I-kappa-B kinase (Mus musculus); assay: Effect on IKK-mediated IkappaBalpha degradation in LPS-stimulated mouse RAW264.7 cells assessed as IkappaBalpha recovery at 5 uM preincubated for 30 mins followed by LPS-stimulation and measured after 20 to 240 mins by Western blot analysis; type: cell-based; procedure, shortened: as §3
[19] = molecular target: RAC-alpha serine/threonine-protein kinase (Mus musculus) (UniProt P31750); assay: Inhibition of LPS-induced AKT phosphorylation at S473 residue in mouse RAW264.7 cells at 5 uM preincubated for 30 mins followed by LPS-stimulation and measured up to 240 mins by Western blot analysis; type: cell-based; procedure, shortened: as §3
RAW264.7 [20] = assay: Effect on total AKT expression in LPS-stimulated mouse RAW264.7 cells at 5 uM preincubated for 30 mins followed by LPS-stimulation and measured up to 240 mins by Western blot analysis; type: ADME, cell-based; details: raw264.7, 4 h; procedure, shortened: as §3
[21] = molecular target: T2, Signal transducer and activator of transcription 1 (Mus musculus); assay: Inhibition of LPS-induced STAT1 phosphorylation at Y701 residue in mouse RAW264.7 cells at 5 uM preincubated for 30 mins followed by LPS-stimulation and measured up to 240 mins by Western blot analysis; type: cell-based; procedure, shortened: as §3
RAW264.7 [22] = assay: Effect on total STAT1 expression in LPS-stimulated mouse RAW264.7 cells at 5 uM preincubated for 30 mins followed by LPS-stimulation and measured up to 240 mins by Western blot analysis; type: ADME, cell-based; details: raw264.7, 4 h; procedure, shortened: as §3

| SMILES | inhibition (RAW264.7 [1]) | Activity (RAW264.7 [2]) [µM] | inhibition (RAW264.7 [3]) | IC50 (RAW264.7 [4]) [µM] | inhibition (RAW264.7 [5]) | inhibition (RAW264.7 [6]) | inhibition (RAW264.7 [7]) | inhibition (RAW264.7 [8]) | also measured |
| --- | --- | --- | --- | --- | --- | --- | --- | --- | --- |
| CO[C@H]1CC(=O)[C@]2(C)[C@H]3CC[C@]4(C)[C@](O)([C@@](C)(O)[C@H]5CC(C)=C(C)C(=O)O5)CC[C@@]4(O)[C@@H]3C[C@H]3O[C@]32[C@H]1O | Active | 1.1 | Active | 13.8 | Dose-dependent effect | Dose-dependent effect | Dose-dependent effect | Dose-dependent effect | Activity [9]: Not Active; Activity [10]: inactive; Activity [11]: inactive; inhibition [12]: Active; Activity (RAW264.7 [13]): Non-Toxic; inhibition [14]: Active; Activity (RAW264.7 [15]): Non-Toxic |
| CC1=C(C)C(=O)O[C@@H]([C@](C)(O)[C@]2(O)CC[C@@]3(O)[C@@H]4C[C@H]5O[C@]56[C@@H](O)C=CC(=O)[C@]6(C)[C@H]4CC[C@]23C)C1 | Active | 0.9 | Active | 1.8 | Dose-dependent effect | Dose-dependent effect | Dose-dependent effect | Dose-dependent effect | Activity [16]: Not Active; Activity [17]: inactive; Activity [18]: inactive; inhibition [19]: Active; Activity (RAW264.7 [20]): Non-Toxic; inhibition [21]: Active; Activity (RAW264.7 [22]): Non-Toxic |

— ChEMBL document CHEMBL4422643, “Physalactone and 4β-Hydroxywithanolide E Isolated from Physalis peruviana Inhibit LPS-Induced Expression of COX-2 and iNOS Accompanied by Abatement of Akt and STAT1” (J Nat Prod, 2019)
